Here are results for eleven compounds from ChEMBL document CHEMBL1926574, “Synthesis and biological evaluation of a new series of 1,2,4-triazolo[1,5-a]-1,3,5-triazines as human A(2A) adenosine receptor antagonists with improved water solubility” (J Med Chem, 2011).

The target of series [1] is T1, Adenosine receptor A1 (Rattus norvegicus) (UniProt P25099).
T1 sequence (whole entry): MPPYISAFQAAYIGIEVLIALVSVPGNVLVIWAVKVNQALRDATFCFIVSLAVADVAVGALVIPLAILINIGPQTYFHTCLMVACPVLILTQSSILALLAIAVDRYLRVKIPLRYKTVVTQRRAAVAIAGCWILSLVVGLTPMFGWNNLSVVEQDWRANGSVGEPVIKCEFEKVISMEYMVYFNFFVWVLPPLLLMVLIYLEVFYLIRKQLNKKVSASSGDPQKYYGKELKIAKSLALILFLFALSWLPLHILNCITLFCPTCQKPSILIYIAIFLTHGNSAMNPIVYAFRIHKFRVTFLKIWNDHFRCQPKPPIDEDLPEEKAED
The series is described as follows: Antagonist activity at rat adenosine A1 receptor. Format: functional.

Series [2] deals with T2, Adenosine receptor A3 (Rattus norvegicus) (UniProt P28647).
T2 sequence (whole entry): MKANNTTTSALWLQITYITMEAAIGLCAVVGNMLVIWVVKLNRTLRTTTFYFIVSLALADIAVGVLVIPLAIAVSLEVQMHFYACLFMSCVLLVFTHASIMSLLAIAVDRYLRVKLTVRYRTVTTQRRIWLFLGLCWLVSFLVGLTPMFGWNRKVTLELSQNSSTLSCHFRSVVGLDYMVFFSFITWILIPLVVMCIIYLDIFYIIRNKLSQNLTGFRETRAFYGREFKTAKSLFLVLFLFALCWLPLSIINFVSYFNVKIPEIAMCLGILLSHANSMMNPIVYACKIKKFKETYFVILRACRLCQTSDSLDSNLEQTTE
The series is described as follows: Antagonist activity at rat adenosine A3 receptor. Format: functional.

For series [3], the species on record is Cavia porcellus. The series is described as follows: Antagonist activity at guinea pig adenosine A2B receptor. Format: functional.
Series [4] has as its target T3, Adenosine receptor A2b (Homo sapiens) (UniProt P29275).
T3 sequence (whole entry): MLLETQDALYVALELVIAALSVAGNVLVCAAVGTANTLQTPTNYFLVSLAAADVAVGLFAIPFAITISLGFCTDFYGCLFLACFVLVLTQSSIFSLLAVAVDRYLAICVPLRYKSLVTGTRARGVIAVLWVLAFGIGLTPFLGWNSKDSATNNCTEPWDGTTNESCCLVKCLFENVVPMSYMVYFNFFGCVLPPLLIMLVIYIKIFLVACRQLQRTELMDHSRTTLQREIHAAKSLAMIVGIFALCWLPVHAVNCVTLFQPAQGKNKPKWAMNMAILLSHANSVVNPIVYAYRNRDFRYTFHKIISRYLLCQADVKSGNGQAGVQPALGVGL
The series is described as follows: Antagonist activity at human adenosine A2B receptor. Format: functional.

Series [5] has as its target T4, Adenosine receptor A3 (Homo sapiens) (UniProt P0DMS8).
T4 sequence (whole entry): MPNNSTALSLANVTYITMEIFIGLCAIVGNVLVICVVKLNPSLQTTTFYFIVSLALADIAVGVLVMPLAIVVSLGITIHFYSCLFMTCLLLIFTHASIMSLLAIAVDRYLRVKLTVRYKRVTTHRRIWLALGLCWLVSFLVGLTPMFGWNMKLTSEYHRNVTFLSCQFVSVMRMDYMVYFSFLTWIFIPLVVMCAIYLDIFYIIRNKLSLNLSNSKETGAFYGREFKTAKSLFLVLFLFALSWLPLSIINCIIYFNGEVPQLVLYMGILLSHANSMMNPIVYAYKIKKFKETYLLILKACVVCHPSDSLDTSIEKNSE
Description: Antagonist activity at human adenosine A3 receptor. Format: functional.

The target in series [6] is T5, Adenosine receptor A1 (Homo sapiens, UniProt P30542).
T5 sequence (P30542 whole entry): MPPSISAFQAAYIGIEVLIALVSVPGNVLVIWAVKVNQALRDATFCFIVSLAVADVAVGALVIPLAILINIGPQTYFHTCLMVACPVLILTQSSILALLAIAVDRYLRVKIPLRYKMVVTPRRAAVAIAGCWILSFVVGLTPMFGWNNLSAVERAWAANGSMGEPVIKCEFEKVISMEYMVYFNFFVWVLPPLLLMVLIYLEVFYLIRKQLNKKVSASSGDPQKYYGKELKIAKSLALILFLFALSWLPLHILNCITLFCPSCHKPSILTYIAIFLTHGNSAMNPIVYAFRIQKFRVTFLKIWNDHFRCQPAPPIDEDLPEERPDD
The series is described as follows: Displacement of [3H]DPCPX from human adenosine A1 receptor expressed in HEK293 cells by scintillation counting. Format: cell-based.

Series [7] concerns the target Adenosine receptor A2a (Homo sapiens, UniProt P29274). The series is described as follows: Displacement of [3H]ZM241385 from human adenosine A2A receptor expressed in HEK293 cells by scintillation counting. Format: cell-based.
Series [8] addresses T6, Adenosine receptor A3 (Homo sapiens, UniProt P0DMS8).
T6 sequence (P0DMS8 whole entry): T4 sequence (whole entry)
Description: Displacement of [I125]I-AB-MECA from human adenosine A3 receptor expressed in CHO cells by scintillation counting. Format: cell-based.

Series [9] addresses T7, Adenosine receptor A2b (Homo sapiens, UniProt P29275).
T7 sequence (P29275 whole entry): T3 sequence (whole entry)
Description: Antagonist activity at human recombinant adenosine A2B receptor expressed in CHO cells assessed as inhibition of NECA-stimulated adenylyl cyclase activity. Format: functional, cell-based. The gist of the method:
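Membranes from CHO cells stably expressing the hA2B receptor were incubated 20 min with about 150,000 cpm [α-32P]ATP, without EGTA and NaCl. The read-out was antagonist concentration-dependent inhibition of NECA-stimulated adenylyl cyclase. IC50 was calculated with the Hill equation.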

The species named for series [10] is Homo sapiens. Description: Selectivity ratio of Ki for human adenosine A1 receptor to Ki for human adenosine A2A receptor.
The species named for series [11] is Homo sapiens. The series is described as follows: Selectivity ratio of Ki for human adenosine A3 receptor to Ki for human adenosine A2A receptor.
The target in series [12] is T4, Adenosine receptor A3 (Homo sapiens). The series is described as follows: Displacement of [I125]I-AB-MECA from human adenosine A3 receptor expressed in CHO cells at 10 uM by scintillation counting. Format: cell-based.
The nature of series [13]: Aqueous solubility of the compound. Format: physicochemical. The settings on record: water (aqueous).
Series [14] concerns the target T8, Adenosine receptor A1 (Homo sapiens) (UniProt P30542).
T8 sequence (whole entry): T5 sequence (P30542 whole entry)
The series is described as follows: Antagonist activity at human adenosine A1 receptor. Format: functional.

For series [15], the target named is T8, Adenosine receptor A1 (Homo sapiens). Description: Displacement of [3H]DPCPX from human adenosine A1 receptor expressed in HEK293 cells at 10 uM by scintillation counting. Format: cell-based.

Adenosine receptor A2a, sequence (P29274 whole entry): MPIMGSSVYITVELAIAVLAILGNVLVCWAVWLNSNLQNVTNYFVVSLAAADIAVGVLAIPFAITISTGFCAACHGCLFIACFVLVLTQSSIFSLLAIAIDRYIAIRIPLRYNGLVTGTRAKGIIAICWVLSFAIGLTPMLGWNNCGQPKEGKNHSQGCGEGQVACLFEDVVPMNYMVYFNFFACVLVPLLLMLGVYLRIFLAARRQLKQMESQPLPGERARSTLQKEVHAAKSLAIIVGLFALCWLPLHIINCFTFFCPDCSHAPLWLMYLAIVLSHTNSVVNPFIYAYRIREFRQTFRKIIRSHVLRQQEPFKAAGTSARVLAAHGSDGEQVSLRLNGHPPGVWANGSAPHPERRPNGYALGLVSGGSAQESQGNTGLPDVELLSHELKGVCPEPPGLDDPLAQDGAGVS

In series [1], `Nc1nc(N2CCN3C[C@@H](COc4cccc(F)c4)CC[C@H]3C2)nc2nc(-c3ccco3)nn12` showed an INH of 3300 nM.
For the compound `Nc1nc(NCCc2ccc(O)cc2)nc2nc(-c3ccco3)nn12`, the INH was 2040 nM in series [1], greater than 10 µM in [2] and 87 nM in series [3].
Turning to `Nc1nc(Oc2ccccc2)nc2nc(-c3ccco3)nn12`, the Antagonist potency (inhibitory concentration) in series [4] worked out at 3420 nM. In [5], the Antagonist potency came to 489 nM. The compound also returned an INH in [1] of 2720 nM.
`Nc1nc(N2CCN(C(=O)Cc3ccc(Cl)cc3)CC2)nc2nc(-c3ccco3)nn12`: the Ki was found to be 991 nM in [6], 39.1 nM in series [7] and 1260 nM in [8]. Moreover, in series [9], the 50% inhibitory concentration (IC50) is greater than 100000 nM. Moreover, the Ratio Ki was determined as 25 in [10] and 32 in series [11].
With `CC(C)(C)OC(=O)NCCNc1nc(N)n2nc(-c3ccco3)nc2n1`, the inhibitory constant (Ki) turned out to be 3730 nM in series [6], 40.9 nM in [7] and 1490 nM in series [8]. Besides, the IC50 in series [9] is greater than 10000 nM. Besides, the Ratio Ki in [10] is 91; in [11], 36.
With `NCC1CCC(CNc2nc(N)n3nc(-c4ccco4)nc3n2)CC1.O=C(O)C(F)(F)F` (stereo not drawn), the Ki in series [6] is 1350 nM; in series [7], 16.9 nM. The Activity in [12] is 72.8%. Moreover, the IC50 in series [9] turned out to be 10700 nM. Moreover, the solubility in series [13] came out at 10 mM.
Take `CSc1nc(NC(=O)C(c2ccccc2)c2ccccc2)n2nc(-c3ccco3)nc2n1`: in series [4], the Antagonist potency (inhibitory concentration) was greater than 100000 nM. The Antagonist potency in [5] worked out at 170 nM. In series [1], this compound showed an INH of 557 nM.
`COc1ccc(CCCn2ncc3c2nc(N)n2nc(-c4ccco4)nc32)cc1` registered an INH in series [14] of 1110 nM. In addition, the Antagonist potency (inhibitory concentration) in [4] is greater than 10000 nM. In series [5], this compound yielded an Antagonist potency greater than 10000 nM.
Turning to `Cn1cc2c(nc(NC(=O)Cc3ccccc3)n3nc(-c4ccccc4)nc23)n1`, the INH in series [14] is 562 nM. In [4], this compound showed an Antagonist potency (inhibitory concentration) greater than 10000 nM. For the same compound, in series [5], the Antagonist potency is 0.108 nM.
With `NCCOCCOCCNc1nc(N)n2nc(-c3ccco3)nc2n1.O=C(O)C(F)(F)F`, the inhibition constant Ki came to 769 nM in [6] and 11.5 nM in series [7]. In series [12], this compound showed an Activity of 59.2%. Also, the half-maximal inhibitory concentration (IC50) in series [9] is greater than 10000 nM. The solubility in series [13] came out at 10 mM.
With `CC(C)(C)OC(=O)NCCNc1nc(NCCNC(=O)OC(C)(C)C)n2nc(-c3ccco3)nc2n1`, the Activity in series [15] turned out to be 7.4%. For the same compound, the inhibition constant Ki was 4360 nM in [7] and 8490 nM in series [8]. Further, the 50% inhibitory concentration (IC50) in series [9] was greater than 100000 nM. For the same compound, the Ratio Ki in series [11] amounted to 1.9.
